Assay results as given in ChEMBL document CHEMBL2150981, “Discovery and optimization of benzotriazine di-N-oxides targeting replicating and nonreplicating Mycobacterium tuberculosis” (J Med Chem, 2012).
Converted amounts (≈) assume the structure as drawn.

How the values were obtained:
[1] = tested on: Plasma; experiment: Plasma concentration in Balb/c mouse at 100 mg/kg, po at 24 hrs; type: ADME, organism-based; set-up: dose 100 mg/kg, route oral; conditions: in vivo, BLD = below limit of detection
Summary of the method: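 Single oral gavage dose of 100 mg/kg to female mice, three mice per time point. Blood was drawn at 5, 15, 30, 60 min and 2, 4, 6, 8 and 24 h and processed to plasma for analysis. Noncompartmental PK analysis.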

[2] = Solubility of the compound in 0.9% saline solution after 48 hrs by shake flask method at pH 7.4; type: physicochemical
Summary of the method: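 Shake-flask method in triplicate: ~20 mg of ground compound in 5 mL 0.9% saline pH 7.4, stirred at 25°C for 48 h. The sample was filtered through 0.45 µm PVDF and the filtrate quantified by HPLC at each compound's absorption maximum against a per-compound standard curve (R² > 0.99).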

[3] = tested on: Mycobacterium tuberculosis; experiment: Antitubercular activity against Mycobacterium tuberculosis H37Rv isolate SRI after 5 days by resazurin-based microplate assay; type: functional; conditions: 120 h
[4] = tested on: Mycobacterium tuberculosis; experiment: Antitubercular activity against p-amino-salicyclic acid-resistant Mycobacterium tuberculosis ATCC 35821 after 5 days by resazurin-based microplate assay; type: functional; conditions: ATCC 35821, 120 h
Summary of the method: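 Mid-log cultures grown in 7H9 with glycerol, Tween-80 and ADC. Compounds in DMSO were tested two-fold from […] against ~10^5 CFU/mL, 37°C for 5 d. Resazurin was then added for a further 2 d, and fluorescence read at ex 530/em 590 with visual confirmation. MIC was the lowest concentration inhibiting 90% of growth. Final DMSO 0.625%; two-fold variation taken as assay error.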

[5] = Selectivity index, ratio of CC50 for Vero cells to MIC90 for Mycobacterium tuberculosis H37Rv isolate SRI; type: functional
[6] = tested on: Mycobacterium tuberculosis; experiment: Antitubercular activity against Mycobacterium tuberculosis H37Rv incubated for 10 days in anaerobic condition followed by 48 hrs incubation in aerobic condition by LORA assay; type: functional
[7] = tested on: Mycobacterium tuberculosis; experiment: Antitubercular activity against Mycobacterium tuberculosis H37Rv isolate ITR after 7 days by luminescence spectrometry; type: functional; conditions: 168 h
[8] = tested on: Salmonella typhimurium; experiment: Mutagenicity in Salmonella typhimurium TA98 assessed as increase in number of revertant colonies by Ames test in presence of S9 fraction; type: toxicity, organism-based; conditions: salmonella enterica subsp. enterica serovar typhimurium
Summary of the method: (§1)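 Plate-incorporation Ames test in Salmonella typhimurium TA98 and TA100, with and without an Aroclor 1254-induced rat-liver metabolic activation system containing 10% S9. Revertant colonies counted per plate, with means and standard deviations and background lawn condition recorded.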

[9] = tested on: L5178Y; experiment: Mutagenicity against mouse L5178Y cells at 100 ug/mL after 4 hrs by MOLY assay in absence of S9 fraction; type: toxicity, cell-based
Summary of the method: (§2)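 Mouse lymphoma tk+/- → tk-/- forward mutation assay, 4 h or 24 h exposure, with or without Aroclor 1254-induced rat-liver S9. Endpoints were suspension and relative total growth, relative cloning efficiency, mutation frequency, and small TFT-resistant colonies (<0.6 mm). A call was positive for significant mutation-frequency induction; induction only slightly above 40 × 10^-6 net over mean solvent control was considered biologically negative.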

[10] = tested on: Salmonella typhimurium; experiment: Mutagenicity in Salmonella typhimurium TA100 assessed as increase in number of revertant colonies by Ames test in presence of S9 fraction; type: toxicity, organism-based; conditions: salmonella enterica subsp. enterica serovar typhimurium; summary of the method: as §1
[11] = tested on: Salmonella typhimurium; experiment: Mutagenicity in Salmonella typhimurium TA98 assessed as increase in number of revertant colonies by Ames test in absence of S9 fraction; type: toxicity, organism-based; conditions: salmonella enterica subsp. enterica serovar typhimurium; summary of the method: as §1
[12] = tested on: L5178Y; experiment: Mutagenicity against mouse L5178Y cells at 10 ug/mL after 4 hrs by MOLY assay in absence of S9 fraction; type: toxicity, cell-based; summary of the method: as §2
[13] = tested on: Salmonella typhimurium; experiment: Mutagenicity in Salmonella typhimurium TA100 assessed as increase in number of revertant colonies by Ames test in absence of S9 fraction; type: toxicity, organism-based; conditions: salmonella enterica subsp. enterica serovar typhimurium; summary of the method: as §1
[14] = tested on: L5178Y; experiment: Mutagenicity against mouse L5178Y cells at 25 ug/mL after 4 hrs by MOLY assay in presence of S9 fraction; type: toxicity, cell-based; conditions: s9, 4 h; summary of the method: as §2
[15] = tested on: L5178Y; experiment: Mutagenicity against mouse L5178Y cells at 100 ug/mL after 4 hrs by MOLY assay in presence of S9 fraction; type: toxicity, cell-based; conditions: s9, 4 h; summary of the method: as §2
[16] = tested on: Vero; experiment: Cytotoxicity against african green monkey Vero cells after 72 hrs by CellTiterGlo assay; conditions: chlorocebus sabaeus, vero, 72 h
[17] = tested on: L5178Y; experiment: Mutagenicity against mouse L5178Y cells at 25 ug/mL after 4 hrs by MOLY assay in absence of S9 fraction; type: toxicity, cell-based; summary of the method: as §2
[18] = tested on: L5178Y; experiment: Mutagenicity against mouse L5178Y cells at 50 ug/mL after 4 hrs by MOLY assay in presence of S9 fraction; type: toxicity, cell-based; conditions: s9, 4 h; summary of the method: as §2
[19] = tested on: L5178Y; experiment: Mutagenicity against mouse L5178Y cells at 50 ug/mL after 4 hrs by MOLY assay in absence of S9 fraction; type: toxicity, cell-based; summary of the method: as §2
[20] = tested on: L5178Y; experiment: Mutagenicity against mouse L5178Y cells at 10 ug/mL after 4 hrs by MOLY assay in presence of S9 fraction; type: toxicity, cell-based; conditions: s9, 4 h; summary of the method: as §2
[21] = tested on: L5178Y; experiment: Mutagenicity against mouse L5178Y cells at 25 ug/mL after 24 hrs by MOLY assay in absence of S9 fraction; type: toxicity, cell-based; summary of the method: as §2
[22] = tested on: L5178Y; experiment: Mutagenicity against mouse L5178Y cells at 10 ug/mL after 24 hrs by MOLY assay in absence of S9 fraction; type: toxicity, cell-based; summary of the method: as §2

Structure (SMILES): CCNc1n[n+]([O-])c2ccccc2[n+]1[O-]
- Cp [1]: BLD
- solubility thermodynamic at 48 h [2]: 1350 µg/mL (≈ 6550 µM)
- MIC90 [3]: 1.2 µg/mL (≈ 5.82 µM)
- MIC90 [4]: 1.2 µg/mL (≈ 5.82 µM)
- Selectivity Index [5]: 17
- MIC90 [6]: 0.37 µg/mL (≈ 1.79 µM)
- MIC90 [7]: 0.57 µg/mL (≈ 2.76 µM)

Structure (SMILES): CCNc1n[n+]([O-])c2cc3c(cc2[n+]1[O-])CCC3
- Activity [8]: Dose-dependent effect
- Activity [9]: Toxic
- Activity [10]: Dose-dependent effect
- Activity [11]: Dose-dependent effect
- Activity [12]: Toxic
- Activity [13]: Dose-dependent effect
- Activity [14]: Toxic
- Activity [15]: Toxic
- MIC90 [3]: 1.2 µg/mL (≈ 4.87 µM)
- CC50 [16]: 36 µg/mL (≈ 146 µM)
- MIC90 [4]: 1.2 µg/mL (≈ 4.87 µM)
- Activity [17]: Toxic
- Selectivity Index [5]: 29
- MIC90 [6]: 0.83 µg/mL (≈ 3.37 µM)
- MIC90 [7]: 0.95 µg/mL (≈ 3.86 µM)
- Activity [18]: Toxic
- Activity [19]: Toxic
- Activity [20]: Toxic

Structure (SMILES): [O-][n+]1nc(N2CCCC2)[n+]([O-])c2cc3c(cc21)CCC3
- Activity [8]: Dose-dependent effect
- Activity [9]: Non-toxic
- Activity [10]: Dose-dependent effect
- Activity [11]: Dose-dependent effect
- Cp [1]: BLD
- Activity [12]: Non-toxic
- Activity [13]: Dose-dependent effect
- Activity [14]: Non-toxic
- Activity [15]: Non-toxic
- solubility thermodynamic at 48 h [2]: 280 µg/mL (≈ 1030 µM)
- MIC90 [3]: 0.31 µg/mL (≈ 1.14 µM)
- CC50 [16]: 25 µg/mL (≈ 91.8 µM)
- MIC90 [4]: 0.31 µg/mL (≈ 1.14 µM)
- Activity [17]: Non-toxic
- Selectivity Index [5]: 80
- MIC90 [6]: 0.99 µg/mL (≈ 3.64 µM)
- Activity [21]: Non-toxic
- MIC90 [7]: 0.46 µg/mL (≈ 1.69 µM)
- Activity [18]: Non-toxic
- Activity [22]: Non-toxic
- Activity [19]: Non-toxic
- Activity [20]: Non-toxic
